Screens as filed in PubChem BioAssay.
Rows were chosen to be rich in hits. Some 3.5% of all compounds tested hit in one or more screens of this group.
MrgX1 agonist = activates human MrgX1 receptor signaling; Q96LB2; MrgX1-HEK293 cells, Fluo-4 calcium fluorescence, agonist mode; active compounds read high; B-score at 10 µM; 0.44% of 310,000 active; AID 588627;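 active means calcium response B-score plate-corrected fluorescence ratio at least 3 library SD, with starting fluorescence B-score inside 5 SD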
Target sequence (Q96LB2 whole entry, looked up): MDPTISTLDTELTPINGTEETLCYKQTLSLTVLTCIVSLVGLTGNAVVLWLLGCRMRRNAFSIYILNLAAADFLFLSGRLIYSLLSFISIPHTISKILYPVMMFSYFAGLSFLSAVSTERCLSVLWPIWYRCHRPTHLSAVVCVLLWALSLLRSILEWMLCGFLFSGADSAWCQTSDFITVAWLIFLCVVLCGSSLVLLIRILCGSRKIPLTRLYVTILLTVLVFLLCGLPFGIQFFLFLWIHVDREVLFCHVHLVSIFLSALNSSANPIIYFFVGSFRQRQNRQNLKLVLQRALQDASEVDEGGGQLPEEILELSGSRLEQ
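Material: HEK293 cells stably expressing human MrgX1 receptor | Quantity: 15,000 cells per well | Times: Cells plated overnight, dye loaded 0.5 h 37 °C, 0.5 h room temperature | Measured by: Kinetic Fluo-4 NW fluorescence of intracellular calcium | Control set: Positive and negative controls per plate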
RGS4 pot = RGS4 potentiation or activation. HEK293 M3R/inducible RGS4, carbachol calcium flux Fluo4; active compounds read low. B-score at 10 µM. 0.92% of 310,000 active. AID 463111;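 active means B-score of the integrated calcium signal more than 4 SD below the library mean, with starting fluorescence not abnormally high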;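 further: negative B-score means reduced calcium response which marks RGS4 activation or potentiation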
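Also added: carbachol at ECmax as muscarinic agonist stimulus; Assay system: HEK293 cells with stable M3R and inducible RGS4; Timing: overnight RGS4 induction, 30 min dye load 37 °C, 20 min compound RT; Measured by: Fluo4-AM (2 µM) calcium-flux fluorescence, kinetic read.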
RGS4 block = inhibitors of human RGS4 | P49798 | HEK293 M3R/RGS4 inducible, Fluo-4 calcium flux; active compounds read high; triggered by carbachol at its EC20 | B-score at 10 µM | 0.45% of 310,000 active | AID 463165;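 active means B-score, a plate-corrected calcium signal, over three deviations above library mean, with baseline fluorescence within five deviations of library mean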;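 further: RGS4 expression induced by doxycycline in cells with stable M3 receptor; B-score is computed from the integrated fluorescence ratio over baseline after carbachol; higher B-score means a larger calcium signal and so more RGS4 inhibition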
Target sequence (P49798 whole entry, looked up): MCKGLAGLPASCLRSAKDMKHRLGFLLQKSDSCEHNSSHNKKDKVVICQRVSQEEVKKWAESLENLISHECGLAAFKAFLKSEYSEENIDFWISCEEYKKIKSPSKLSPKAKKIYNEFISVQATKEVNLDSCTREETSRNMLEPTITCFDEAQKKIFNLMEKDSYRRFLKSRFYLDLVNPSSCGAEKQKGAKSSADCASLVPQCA
MrgX1 allo act = human MrgX1 positive allosteric modulation, primary screen; Q96LB2; MrgX1-HEK293, Fluo-4 calcium flux, FDSS; active compounds read high; B-score at 10 µM; 0.63% of 310,000 active; AID 588675;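 active means plate-corrected calcium response at least 3 library SD above typical, normal starting fluorescence, not activating the receptor alone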;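 further: compound read alongside a low EC10 to EC30 dose of BAM8-22 agonist; peak minus trough fluorescence over baseline measured at the second addition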
MrgX1 antag = human MrgX1 receptor antagonism, primary screen | MRGX1-HEK293 calcium flux, Fluo-4, BAM8-22 antagonism; active compounds read low | B-score at 10 µM | Q96LB2 | 1.3% of 310,000 active;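 active means calcium-response B-score plate-corrected more than 3 library SD below zero, starting fluorescence within 5 deviations, no agonist response on first addition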;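 further: peak minus trough fluorescence over baseline after final BAM8-22 challenge near maximal dose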
Each line names hits and unclear results; the compound was inactive in the other large screens.

Cc1cccc(N(C)C(=O)CCS(=O)(=O)c2cc3c(cc2Cl)NC(=O)CO3)c1	none
CC1OC(OC2C(OC3C(O[C@H]4CC[C@]5(C)C6C=C[C@]78OC[C@@]9(CC[C@@H](C)[C@H](C)C97)[C@H](O)C[C@@]8(C)[C@]6(C)CC[C@H]5C4(C)C)OC(C)C(O)C3O)OC(CO)C(O)C2O)C(O)C(O)C1O (stereo partly specified)	RGS4 pot -7.4 (no result: MrgX1 agonist, MrgX1 allo act, MrgX1 antag)
c1ccc2c(c1)C(=NCC1CCCO1)NC2=NCC1CCCO1 (stereo unspecified)	none
O=C(O)c1ccccc1N/N=C\c1ccnc2ccccc12	MrgX1 agonist 41
C#CCOCCOCCOCCNc1nc(N2CCN(C(=O)[C@H](C)n3cc(CCCN=C(N)N)nn3)CC2)nc(N2CCN(C(=O)[C@H](C)n3cc(CCCN=C(N)N)nn3)CC2)n1	MrgX1 allo act 8.4
CC(=O)N1CC(C)Sc2ccc(S(=O)(=O)NCCc3ccc(C)cc3)cc21 (stereo unspecified)	none
CCOc1ccc(NC2OCC(O)C(O)C2O)c([N+](=O)[O-])c1 (stereo unspecified)	MrgX1 antag -5.1
COc1ccc(NC(=O)/C=C/c2ccccc2)c([N+](=O)[O-])c1	MrgX1 antag -7.1
Cc1cc(O)c2c(c1)C(=O)c1cc(O)cc(O)c1C2=O	none
CCNC(=S)N/N=C/c1sccc1C	none
CCC(C)NC(=O)c1ccc(N2CC3CC(C2)c2cccc(=O)n2C3)c(NC(=O)c2ccc(Br)o2)c1 (stereo unspecified)	none
Clc1ccc(-c2csc(N3CCSCC3)n2)cc1	none
COc1cc(-c2noc(C)c2-c2ccc3[nH]ccc3c2)cc(OC)c1OC	RGS4 pot -7.19
COc1cccc(NC(=O)c2cc3ccccc3o/c2=N\O)c1	MrgX1 agonist 27
Cc1ccccc1OCC(=O)Nc1cc(Cl)ccc1Oc1ccccc1	none
COc1cc(-c2nnc(SCC3(c4ccc(Br)cc4)OCCO3)o2)cc(OC)c1OC	none
CN(C)CCOC(C)(c1ccccc1)c1ccccn1 (stereo unspecified)	none
C#CCOCCOCCOCCNc1nc(N2CCN(C(=O)CCCCCCCCCCNC(=O)[C@H](CCCCN)n3cc(C)nn3)CC2)nc(N2CCN(C(=O)CCCCCCCCCCNC(=O)[C@@H]([C@H](C)CC)n3cc(CCCCCN)nn3)CC2)n1	MrgX1 agonist 120 (no result: RGS4 pot, RGS4 block)
NS(=O)(=O)c1ccc(CNc2nc(-c3cccnc3)nc3ccccc23)cc1	none
Cc1cccc(C)c1NC(=S)Nc1ccc(Cl)c(Cl)c1	MrgX1 agonist 32
COc1ccc(Cc2nnc(SCC(=O)Nc3ccccc3C#N)o2)cc1	none
CC1CCCCN1CCCNc1ccc(C(CC(N)=O)NC(=O)Cc2cccc3ccccc23)cc1[N+](=O)[O-] (stereo unspecified)	none
COc1ccc(NC(=O)CN(C)C(=O)c2cc(CN3C(=O)c4ccccc4C3=O)ccc2OC)cc1	none
CN1CCN(c2ccccc2NC(=O)c2ccc(-c3cccc(Cl)c3)o2)CC1	RGS4 pot -8.5
Cc1c(C(=O)OC(C)C(C)C[N+](C)(C)C)oc2ccccc12 (stereo unspecified)	RGS4 pot -8.4
CCOC(=O)c1c(N)sc2c(OCC)c(Br)ccc12	none
COc1cccc(NC(=O)C2CCN(C(=O)[C@@H]3Cc4ccccc4CN3C(=O)OC(C)(C)C)CC2)c1	none
CC(O)[C@H]1CNC(=O)C(=O)N1CC1(c2ccccc2)CC1 (stereo partly specified)	none
C=CCN1C(=O)c2ccccc2Sc2ccc(C(=O)NCCC)cc21	none
CC(C)O/C(=N\S(=O)(=O)c1ccc(Cl)cc1)c1ccccc1	RGS4 pot -7.11
N#CC1(C#N)[C@@H](C(=O)C23CC4CC(CC(C4)C2)C3)C12CCOCC2	MrgX1 antag -6.6
Cc1ccc2ccccc2[n+]1CCCS(=O)(=O)[O-]	none
CC1=NOC(=O)/C1=C\c1ccc(-c2cccc(Cl)c2)o1	RGS4 pot -8.9
Cc1nn(-c2ccccc2)c(Cl)c1CN(C(=O)CCl)c1cccc2ccccc12	MrgX1 allo act 11
COc1ccc(/C=N/NC(=O)c2ccc(N(C)S(=O)(=O)c3ccccc3)cc2)c(OC)c1	none
COc1ccc(C)cc1-n1nnnc1SCC(=O)Nc1cc(C)on1	none
CC(C)(C#CC(O)(c1ccccc1)c1ccccc1)N1CCCCC1	RGS4 pot -7.09
CCOC(=O)c1c(-c2ccccc2)nnn1-c1nc(OCC)nc(N2CCCCC2)n1	RGS4 pot -8.67
O=C(c1ccc([N+](=O)[O-])s1)N1CCc2ccccc21	none
Cc1cccc(C(=O)N2CC(=O)Nc3ccc(F)cc3C2c2ccc(F)cc2)c1 (stereo unspecified)	none
COc1ccc(OCC(=O)N2CCN(C(=O)COc3ccc(Br)cc3)CC2)cc1	MrgX1 antag -4.82
CC1CCCN(S(=O)(=O)CCNC(=O)c2ccccc2)C1 (stereo unspecified)	none
COc1ccccc1NC(=S)NNC(=O)c1ccncc1	MrgX1 agonist 28
O=C(CN(Cc1ccco1)C(=O)Cn1nnc(-c2cccs2)n1)NCC1CCCO1 (stereo unspecified)	none
CCOc1ccc(C(Nc2cccnc2)c2cc(Cl)c3cccnc3c2O)cc1 (stereo unspecified)	RGS4 pot -8.3
O=C(CS(=O)(=O)c1c[nH]c2ccccc12)Nc1ccc(F)cc1	none
O=C(Nc1nc(-c2ccc(F)c(F)c2)cs1)Nc1ccc(F)cc1F	none
O=C(Nc1ccc(N2CCN(Cc3ccccc3)CC2)cc1)c1ccco1	none
CN(Cc1ccccc1)S(=O)(=O)c1ccc(S(=O)(=O)N(Cc2ccc(F)cc2)C2CCCC2)cc1	MrgX1 antag -4.6
CCCN(CC1CC1)C(=O)COC(=O)c1ccc(CNS(=O)(=O)c2ccc(F)c(Cl)c2)cc1	MrgX1 antag -4.86
Nn1c(Cc2cccc3ccccc23)nnc1SCc1c(F)cccc1Cl	none
COC(=O)CSc1nnc(C)c(=O)[nH]1	none
Cn1cccc1/C=N\NC(=O)C1COc2ccccc2O1 (stereo unspecified)	none
Cc1sc(NC(=O)CSC2=NCCS2)nc1-c1ccccc1	none
COC(=O)CCCC1=CC2=C(c3ccccc3)C(=O)C(C)(OC(=O)C3CCCC3)C(=O)C2=CN1Cc1ccc(OC)cc1 (stereo unspecified)	none
Cc1cccc(C)c1OCc1cc(C(=O)N2CCC(C3CCCCC3)C2)no1 (stereo unspecified)	RGS4 pot -7.58
CC1CCc2nc3ccc(S(=O)(=O)N4CCC(C(=O)NC(C)c5ccccc5)CC4)cc3c(C(=O)O)c2C1 (stereo unspecified)	none
Clc1ccc2c(c1)C(N1CCNCC1)Cc1ccccc1S2 (stereo unspecified)	RGS4 pot -7.8
Cc1ccc(/C(O)=C2/C(=O)C(=O)N(CCCn3ccnc3)C2c2ccccn2)cc1 (stereo unspecified)	none (no result: MrgX1 agonist, MrgX1 allo act, MrgX1 antag)
COc1ccc(C(=O)N/C(=C\c2cn(C)c3ccccc23)C(=O)NCCCN2CCOCC2)cc1	none
Cc1c(C(=O)Nc2ccc(Cl)cc2)c2ccccn2c1C(=O)c1ccccc1	none
O=[N+]([O-])c1ccc(-n2nncc2-c2ccc(Cl)cc2)cc1	MrgX1 antag -4.9
CCNC(=S)NNC(=O)c1cccnc1	MrgX1 antag -5.3
COc1ccc(C(=O)NCCC2=CCCCC2)cc1OC1CCN(C(C)C)CC1	none
Cc1cccc(OCc2n(CC(=O)OC3CC(C)CCC3C(C)C)c3ccccc3[n+]2C)c1 (stereo unspecified)	RGS4 pot -12, MrgX1 antag -9.6
COc1ccccc1N1CCN(C(=O)c2cc3c(C)nc4ccccc4c3o2)CC1	RGS4 pot -7.38
CC(=O)N1N=C(c2ccc(NS(C)(=O)=O)cc2)CC1c1ccc2nccnc2c1 (stereo unspecified)	MrgX1 antag -7.23
COc1ccccc1CNC(=O)CCS(=O)(=O)c1ccc(Cl)cc1	none
COc1ccccc1NS(=O)(=O)c1cc(C(=O)NCC(c2ccco2)N2CCCCC2)ccc1C (stereo unspecified)	MrgX1 antag -5.35
COc1cc(/C=C2/C(=O)NN(c3ccc(C)c(Cl)c3)C2=O)cc([N+](=O)[O-])c1O	none
